Test results taken from ChEMBL document CHEMBL3272244, “Synthesis and biological activity of two metabolites of 1-methyl-5-(1-methylethyl)-2-nitro-1 H-imidazole, an antiprotozoal agent” (J Med Chem, 1977).
Values after ≈ are worked out from the molar mass of the structure shown.

Key:
Escherichia coli = assay: Antibacterial activity against Escherichia coli SKF 12140 assessed as growth inhibition; assay type: functional
Clostridium perfringens = assay: Antibacterial activity against Clostridium perfringens ISS 30453 assessed as growth inhibition; assay type: functional
Trichomonas vaginalis [1] = assay: Antiprotozoal activity against Trichomonas vaginalis assessed as cidal effect; assay type: functional
Trichomonas vaginalis [2] = assay: Ratio of compound ED50 to metronidazole ED50 for Trichomonas vaginalis infected in po dosed mouse; assay type: functional
Trichomonas vaginalis [3] = assay: Antiprotozoal activity against Trichomonas vaginalis assessed as static effect; assay type: functional
Staphylococcus aureus = assay: Antibacterial activity against Staphylococcus aureus Tour assessed as growth inhibition; assay type: functional
Trichomonas vaginalis [4] = assay: Antiprotozoal activity against Trichomonas vaginalis infected in po dosed mouse; assay type: functional
[5] = Acute toxicity in po dosed mouse; assay type: organism-based; settings: in vivo
Outline: (§1)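 Mice dosed with the agent. LD50 values were computed by the Litchfield and Wilcoxon method.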

[6] = Acute toxicity in ip dosed mouse; assay type: organism-based; settings: in vivo; outline: as §1

Row | SMILES | MIC (Escherichia coli) [µg/mL] | MIC (Clostridium perfringens) [µg/mL] | MIC (Trichomonas vaginalis [1]) [µg/mL] | Ratio ED50 (Trichomonas vaginalis [2]) | MIC (Trichomonas vaginalis [3]) [µg/mL] | MIC (Staphylococcus aureus) [µg/mL] | ED50 (Trichomonas vaginalis [4]) [mg/kg] | LD50 [5] [mg/kg] | LD50 [6] [mg/kg]
1 | CC(C)c1cnc([N+](=O)[O-])n1C | > 300 | 5 (≈ 29.6 µM) | 20 (≈ 118 µM) | 0.17 | 5 (≈ 29.6 µM) | > 300 | 2.03 |  | 
2 | Cn1c(C(C)(C)O)cnc1[N+](=O)[O-] | 100 (≈ 540 µM) | 25 (≈ 135 µM) | 25 (≈ 135 µM) | 0.21 | 6.2 (≈ 33.5 µM) | 100 (≈ 540 µM) | 2.5 | 698 | 475
3 | COC(C)(C)c1cnc([N+](=O)[O-])n1C | > 100 | 100 (≈ 502 µM) | 50 (≈ 251 µM) | 0.19 | 6.2 (≈ 31.1 µM) | 100 (≈ 502 µM) |  |  | 225
4 | C=C(C)c1cnc([N+](=O)[O-])n1C | > 100 | 3.1 (≈ 18.5 µM) | 10 (≈ 59.8 µM) | 3.25 | 2 (≈ 12 µM) | > 100 | 32.5 | 350 | 
5 | Cn1c(C(C)(O)CO)cnc1[N+](=O)[O-] (stereo unspecified) | > 100 | 5 (≈ 24.9 µM) | 20 (≈ 99.4 µM) | >8 | 10 (≈ 49.7 µM) | > 100 | > 80 | > 1000 | 
6 | Cc1ncc([N+](=O)[O-])n1CCO [METRONIDAZOLE] | > 300 | 0.5 (≈ 2.92 µM) | 5 (≈ 29.2 µM) | 1 | 0.5 (≈ 2.92 µM) | > 300 | 11.5 |  | 
